The subject of one assay is Herpesviridae sp. Briefly: Antiviral activity against Herpes simplex virus assessed as inhibition of viral replication at 10 uM relative to control. It is filed as functional.
The test system of assay [1] is Staphylococcus aureus. Briefly: Antimicrobial activity against methicillin-resistant Staphylococcus aureus isolate shhs-A1 by two-fold serial dilution method. Format: functional. Summed up:
(§1)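 MIC by 2-fold serial broth dilution in Mueller-Hinton broth, following CLSI standard methods; panel run alongside S. aureus ATCC 29213 and E. faecalis ATCC 29212.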

For assay [2], the system named is Staphylococcus aureus. Put plainly: Antimicrobial activity against methicillin-resistant Staphylococcus aureus isolate 699 by two-fold serial dilution method. It is filed as functional. The essentials: as §1
In assay [3] the test system is Staphylococcus aureus. Put plainly: Antimicrobial activity against methicillin-resistant Staphylococcus aureus isolate 1862 by two-fold serial dilution method. It is filed as functional. Summed up:
as §1

Assay [4] deals with Staphylococcus aureus. Briefly: Antimicrobial activity against Staphylococcus aureus ATCC 29213 by two-fold serial dilution method. It is filed as functional. Summed up: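 MIC measured by 2-fold serial broth dilution in Mueller-Hinton broth, following CLSI standard methods.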
In a further assay the test system is Enterococcus faecalis. Briefly: Antimicrobial activity against Enterococcus faecalis ATCC 29212 by two-fold serial dilution method. It is filed as functional. Summed up:
as §1

Assay [5] has as its system Vesicular stomatitis virus. Put plainly: Antiviral activity against Vesicular stomatitis virus infected in African green monkey Vero cells after 16 hrs by fluorescence microscopy. Format: functional, organism-based.

SMILES strings stand for the structures. pIC50: −log10 of the molar value. Values after ≈ are worked out from the molar mass of the structure shown.

For orientation: inhibition means the share of the control response that was lost under treatment. The term MIC denotes the least concentration at which growth counts as inhibited. The pIC50 is −log10 of the IC50, conventionally taken in molar units.

`C[C@H]1CC/C(O)=C2/C(=O)O[C@@]34C=C[C@]5(C1=O)[C@H](O)[C@@](C)(O[C@]235)[C@@H](C)C4`: the inhibition at 10 µM with Herpesviridae sp. was 31%.

For `C[C@H]1CC/C(O)=C2/C(=O)O[C@]34C[C@H](C)[C@]5(C)O[C@]23[C@H](C1=O)[C@@H](S[C@H]1[C@H]2[C@H](O)[C@@]3(C)O[C@@]67/C(=C(/O)CC[C@H](C)C(=O)[C@H]16)C(=O)O[C@@]27C[C@@H]3C)[C@H]4[C@@H]5O`, the MIC worked out at 16 µg/mL (≈ 22 µM) with Staphylococcus aureus [1]; 16 µg/mL (≈ 22 µM) against Staphylococcus aureus [2]; 16 µg/mL (≈ 22 µM) in the assay on Staphylococcus aureus [3]; 32 µg/mL (≈ 44 µM) in the assay on Staphylococcus aureus [4]; 32 µg/mL (≈ 44 µM) against Enterococcus faecalis. In assay [5], this compound showed a negative logarithm of the IC50 (pIC50) of 4.62.

As for `C[C@H]1CCC(=O)C2=C3O[C@@]4(C)[C@@H](C)C[C@]3(OC2=O)[C@@H]([C@H](S[C@H]2[C@H]3[C@H](O)[C@@]5(C)O[C@@]67/C(=C(/O)CC[C@H](C)C(=O)[C@H]26)C(=O)O[C@@]37C[C@@H]5C)CC1=O)[C@@H]4O`, the MIC in the assay on Staphylococcus aureus [1] came out at 16 µg/mL (≈ 22 µM); against Staphylococcus aureus [2], 16 µg/mL (≈ 22 µM); against Staphylococcus aureus [3], 16 µg/mL (≈ 22 µM); in the assay with Staphylococcus aureus [4], 32 µg/mL (≈ 44 µM); with Enterococcus faecalis, 32 µg/mL (≈ 44 µM). This compound had a pIC50 in assay [5] of 4.72.

Take `CC1(C)S[C@@H]2[C@H](NC(=O)[C@H](N)c3ccccc3)C(=O)N2[C@H]1C(=O)O` [AMPICILLIN]: the MIC amounted to 64 µg/mL (≈ 183 µM) against Staphylococcus aureus [1]; 4 µg/mL (≈ 11.4 µM) against Staphylococcus aureus [2]; 0.125 µg/mL (≈ 0.358 µM) in the assay on Staphylococcus aureus [3]; 0.25 µg/mL (≈ 0.715 µM) in the assay on Staphylococcus aureus [4]; 16 µg/mL (≈ 45.8 µM) with Enterococcus faecalis.

As to `CN[C@H](CC(C)C)C(=O)N[C@H]1C(=O)N[C@@H](CC(N)=O)C(=O)N[C@H]2C(=O)N[C@H]3C(=O)N[C@H](C(=O)N[C@H](C(=O)O)c4cc(O)cc(O)c4-c4cc3ccc4O)[C@H](O)c3ccc(c(Cl)c3)Oc3cc2cc(c3O[C@@H]2O[C@H](CO)[C@@H](O)[C@H](O)[C@H]2O[C@H]2C[C@](C)(N)[C@H](O)[C@H](C)O2)Oc2ccc(cc2Cl)[C@H]1O` [VANCOMYCIN], the minimum inhibitory concentration (MIC) against Staphylococcus aureus [2] turned out to be 0.125 µg/mL (≈ 0.0863 µM); in the assay on Staphylococcus aureus [3], 0.125 µg/mL (≈ 0.0863 µM); in the assay with Staphylococcus aureus [4], 0.25 µg/mL (≈ 0.173 µM); against Enterococcus faecalis, 0.25 µg/mL (≈ 0.173 µM).

Source of the values: ChEMBL document CHEMBL4196137, “Abyssomicin Monomers and Dimers from the Marine-Derived Streptomyces koyangensis SCSIO 5802” (J Nat Prod, 2018).
